# Results reported in PMC3040319 (Pharmaceutical Research, 2010).
# Read-outs that look alike come from different tables or passages of the source.
# Columns and labels:
# Oct1+/+ and Oct1-/- mice = assay: Toxicity study of oxaliplatin in Oct1+/+ and Oct1-/- mice; assay type: in vivo, mouse; conditions: 6 mg/kg i.p. once daily for 5 days
# [1] = Tissue accumulation of platinum in Oct1+/+ and Oct1-/- mice; assay type: in vivo, mouse; conditions: 1 h after 8 mg/kg i.v.
# How it was run: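 Male FVB Oct1+/+ and Oct1-/- mice (8 weeks) were given 8 mg/kg in saline i.v. by tail vein and killed 1 h later. Liver, kidney, heart, lung, brain, intestine, spleen and muscle were snap-frozen. Total Pt was measured by ICP-MS in 10–30 mg tissue and reported as nmol/g tissue; plasma was reported in μM.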
# [2] = tested on: primary mouse hepatocytes; assay type: in vitro ADME; conditions: 30 min exposure
smiles,measurement,setting,value
"O=C1[O][Pt]2([NH][C@@H]3CCCC[C@H]3[NH]2)[O]C1=O [oxaliplatin, Oxaliplatin, reference compound]",relative body weight loss,Oct1+/+ and Oct1-/- mice; Oct1+/+ mice,15.1%
same,relative body weight loss,Oct1+/+ and Oct1-/- mice; Oct1-/- mice,6.8%
same,liver histopathology examination,Oct1+/+ and Oct1-/- mice; either Oct1+/+ or Oct1-/- mice,no clear sign of liver damage
same,plasma concentration,[1]; Oct1+/+ mice,5.96 ± 0.54 µM
same,plasma concentration,[1]; Oct1-/- mice,6.69 ± 0.62 µM
same,"hepatocellular uptake rate, wild-type as fold of Oct1-/-",[2]; 1 μM,1.8 fold
same,"hepatocellular uptake rate, wild-type as fold of Oct1-/-",[2]; 5 μM,1.4 fold
same,hepatocellular uptake rate,"[2]; hepatocytes from Oct1-/- mice, 1 μM",0.855 ± 0.184 pmol/mg protein/hr
same,hepatocellular uptake rate,"[2]; hepatocytes from Oct1-/- mice, 5 μM",3.97 ± 0.500 pmol/mg protein/hr
same,hepatocellular uptake rate,"[2]; hepatocytes from Oct1 wild-type mice, 1 μM",1.54 ± 0.300 pmol/mg protein/hr
same,hepatocellular uptake rate,"[2]; hepatocytes from Oct1 wild-type mice, 5 μM",5.55 ± 0.384 pmol/mg protein/hr
